# HIV Rev-RRE inh – HIV Rev-RRE protein-RNA interaction inhibition. P05866. Rev peptide-RRE RNA binding, FRET. inhibition, % at 8 µM. 0.79% of 97,000 active. AID 704;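 active = inhibition above the screen-wide mean plus 3 SD, cut at about 35% in these data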;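 also: 0% = median DMSO wells and 100% = median Neomycin B control wells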
# Target sequence (P05866 whole entry, looked up): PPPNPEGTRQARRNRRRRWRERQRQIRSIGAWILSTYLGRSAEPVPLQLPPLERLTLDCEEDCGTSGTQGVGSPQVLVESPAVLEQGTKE
#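 Test system – labelled RRE RNA duplex and labelled Rev peptide · Reagent – labelled Rev peptide · Doses – one concentration, 8 µM nominal · Incubation – 5 + 15 min at 25 °C · Signal – FRET fluorescence readout · Read-out basis – % inhibition of FRET ratio versus controls · Control set – DMSO wells as 0% and neomycin B wells as 100% inhibition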
# Cav3 T inh – blocks human Cav3.2 T-type calcium channel | 4% of 100,000 active | AID 449739 | O95180 | Cav3.2-expressing cells, Fluo-4 calcium fluorescence FDSS; active compounds read low | B-score at 10 µM;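 active = single-dose well whose peak fluorescence ratio is a statistical outlier from its plate by either plate-standardised score or position-corrected B-score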
# CYP2C19 activ – activators of human cytochrome P450 2C19; 96,000 tested, under 10 active; recombinant CYP2C19, luciferin-H EGE luminescence; active compounds read high; 0 = fully inhibited enzyme, 1 = untreated enzyme; AID 1025; activation factor at 5 µM; P33261;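 active = activation factor of at least 2 at 5 µM in the primary screen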;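 also: 0 = wells with 2.5 mM tranylcypromine and 1 = vehicle-only wells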
# CYP2C9 activ – CYP2C9 (human) activation; recombinant CYP2C9, luciferin-H conversion, luminescence; active compounds read high; factor 1 = untreated enzyme, 0 = blocked; activation factor at 5 µM; 1.4% of 96,000 active; AID 1024;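 active = activation factor of 2 or more for CYP2C9 at a 5 µM dose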;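 also: 0 = sulfaphenazole-blocked wells and 1 = vehicle-only wells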
# Target sequence (P11712 whole entry, looked up): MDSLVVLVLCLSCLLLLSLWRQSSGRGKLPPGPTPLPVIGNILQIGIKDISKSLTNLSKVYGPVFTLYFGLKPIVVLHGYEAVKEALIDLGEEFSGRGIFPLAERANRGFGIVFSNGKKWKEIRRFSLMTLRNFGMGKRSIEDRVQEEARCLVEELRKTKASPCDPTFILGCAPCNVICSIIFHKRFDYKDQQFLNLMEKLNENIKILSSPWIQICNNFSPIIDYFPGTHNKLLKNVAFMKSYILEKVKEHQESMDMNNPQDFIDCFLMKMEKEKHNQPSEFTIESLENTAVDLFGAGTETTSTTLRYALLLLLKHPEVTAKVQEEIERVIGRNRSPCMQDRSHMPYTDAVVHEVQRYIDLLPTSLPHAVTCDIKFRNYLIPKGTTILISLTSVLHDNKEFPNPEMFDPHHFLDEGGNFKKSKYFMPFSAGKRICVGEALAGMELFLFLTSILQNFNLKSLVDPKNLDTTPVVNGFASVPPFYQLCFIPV
# CYP2C19 inh – inhibitors of human CYP2C19. P33261. CYP2C19 Supersomes, luciferin-H EGE luminescence, 30 min. inhibition, % at 5 µM. 21% of 96,000 active. AID 778;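 active = CYP2C19 inhibition above a set limit at 5 µM in the primary screen, cut at about 50% in these data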;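 also: plate controls were negative control wells for no effect and 2.5 mM tranylcypromine positive control for full effect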
# CYP2C9 inhib – blocks human cytochrome P450 2C9. CYP2C9 Supersomes, luciferin-H conversion, luminescence. 20% of 96,000 active. inhibition, % at 5 µM;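 active = blocking of liver enzyme CYP2C9 beyond about 50% at 5 µM, limit read from the data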
# * hit, by the source's call; / = no result shown. Hits are enriched below; roughly 27% of the tested compounds scored in any of these assays.
SMILES,HIV Rev-RRE inh,Cav3 T inh,CYP2C19 activ,CYP2C9 activ,CYP2C19 inh,CYP2C9 inhib
Cc1nnc(SCc2ccc(F)cc2)s1,2,0.64,0.8,1.2,23,-23
Cc1ccc2nc(SCC(=O)Nc3cc(C)on3)[nH]c2c1,0,0.72,0.2,0.2,76*,78*
Cn1cccc1C(=O)NC(=O)COC(=O)C12CC3CC(CC(O)(C3)C1)C2,2,0.18,0.8,0.7,17,29
O=C(N/C=N/OCc1ccc(Cl)cc1Cl)NOCc1c(Cl)cccc1Cl,4,0.86,1.1,1.1,-15,-12
c1ccc(-c2cc(-c3nnc4n3N=C(c3ccc5ccccc5c3)CS4)[nH]n2)cc1,5,-1.3,1,0.5,5,49
CCOC(=O)c1ccc(NC2OC(=O)c3ccccc32)cc1 (configuration not stated),7,1,0.6,1,37,-1
Cc1cc(Cl)c(OCCCn2cncn2)c(Br)c1,5,-0.57,0.1,0.6,94*,43
CCC(=O)Nc1ccc(NC(=O)C23CC4CC(CC(C4)C2)C3)cn1,5,0.47,1,0.9,3,6
Cc1ccccc1Cc1c(C)nc2nc(SCC(=O)NCc3ccco3)nn2c1C,5,0.5,0.7,0.3,28,66*
O=C(c1cc(-c2ccccc2)nc2ccccc12)N1CCN(c2ccccn2)CC1,3,-3.1,0.6,0.5,37,52*
CCOC(=O)N1CCN(C(=O)CSc2nc3ccccc3c(=O)n2-c2ccccc2)CC1,6,/,0.4,0,56*,98*
C=CCn1c(SCC(=O)NCC2CCCO2)nc2scc(-c3ccco3)c2c1=O (configuration not stated),7,-0.68,0.2,0.2,78*,81*
COc1ccc(C(=O)Nc2cc(C)c3c(=O)oc4ccccc4c3n2)cc1,5,-1.1,1.1,0.9,-8,5
O=C(NCc1ccccc1)c1n[nH]nc1-c1ccccc1O,/,-0.57,0.3,0.5,73*,52*
CCCCn1c(SCC(=O)Nc2cc(C)on2)nc2c1c(=O)n(C)c(=O)n2C,3,-4,0.8,0.7,17,32
CCCCN(CCCC)CCCNC(=O)C12CN(Cc3ccccc3)CC1C(c1cccc([N+](=O)[O-])c1)=NO2 (configuration not stated),5,-3.2*,0.8,0.6,22,43
CC1Cc2ccccc2N1C(=O)C1CCN(S(=O)(=O)Cc2ccccc2)CC1 (configuration not stated),5,0.35,0.8,0.9,21,8
Cc1nc(N2CCN(C(=O)c3ccco3)CC2)c2oc3ccccc3c2n1,/,-1,0.3,0.5,70*,53*
Cc1cccc(N2CN=c3s/c(=C\c4ccncc4)c(=O)n3C2)c1,3,/,0.4,0.7,59*,31
Cc1ccc(C)c(N(CC(=O)NC2CCCC2)C(=O)c2cc3cc4cccc(C)c4nc3s2)c1,12,-1,0.8,0,18,96*
CC(C)(C)n1nnnc1C(c1ccncc1)N(Cc1ccccc1)Cc1ccco1 (configuration not stated),7,-1.1,0.3,0.1,74*,87*
Cc1ccc(C2CC(c3ccccc3)=NN2C(=S)Nc2ccccc2)o1 (configuration not stated),0,-7.5*,0.7,0.4,34,56*
CSCCNC(=O)c1ccc(C(C)(C)C)cc1,7,0.19,0.7,0.8,33,15
CC(=O)N1CCN(c2ccc(NCc3ccc(C)s3)cc2)CC1,-1,0.4,0.8,0.7,22,33
O=C(NCC(=O)N(c1ccccc1)C(C(=O)NCC1CCCO1)c1ccccc1)c1ccco1 (configuration not stated),6,-0.077,0.9,1.2,14,-18
SMILES,HIV Rev-RRE inh,Cav3 T inh,CYP2C19 activ,CYP2C9 activ,CYP2C19 inh,CYP2C9 inhib
CC(C(=O)N(C1CC1)C1(C(=O)Nc2ccccc2)CCCC1)N1C(=O)c2ccccc2C1=O (configuration not stated),/,-2,0.6,0.8,37,22
Cn1c(SCc2ccccc2F)nnc1-c1cnccn1,0,-0.0069,0.4,1,62*,-4
O=C(O)CC1(c2ccccc2)C(=O)c2ccccc2C1=O,/,0.05,1,1,0,-3
CCSc1nnc(-c2cccnc2)n1-c1ccc(Cl)c(C)c1,2,1.3,0.9,0.9,13,12
CC(C)CCn1cnc2c([nH]c3cccc(Cl)c32)c1=O,7,-0.04,0.7,0.5,27,50*
COc1ccc(C)cc1NC(=O)CN1CCN(CC(=O)Nc2ccccc2F)CC1,5,/,0.4,0.9,61*,12
CN1C(=O)c2c(sc3c2CCCC3)NC1c1ccccc1O (configuration not stated),/,-0.19,0.3,0.1,74*,87*
Cn1c(=O)c2c(nc(CN3CCN(c4cccc(Cl)c4)CC3)n2CCc2ccccc2)n(C)c1=O,4,-2.4,/,/,/,/
COCC(=O)Nc1cccc(C(F)(F)F)c1,0,0.011,0.8,0.8,23,20
O=C(COC(=O)c1cccs1)NC1CCCCC1,7,0.28,0.1,0.8,92*,18
CCOC(=O)CNC(=O)CSc1nc(NCc2ccccc2)nc(N(C)C)n1,7,-0.62,0.5,0.6,53*,41
COc1ccc(NC(=O)c2cc(CC(C)C)on2)cc1OC,/,0.05,0.8,1.3,24,-31
COC(=O)c1ccc(CSc2nc3c(cnn3-c3ccc(C)cc3)c(=O)[nH]2)o1,2,0.024,/,/,/,/
CCN(C(=O)COC(=O)c1cc(C)n(-c2ccc(F)cc2)c1C)C1CCS(=O)(=O)C1 (configuration not stated),-3,-1.6,0.8,0.9,15,12
CCOC(=O)Cc1[nH]nc2c1C(C1C=CCCC1)C(C#N)=C(N)O2 (configuration not stated),-2,2.6,0.1,0.3,87*,71*
Cc1cc(-c2ccccc2)nc(N2CCN(c3ccccn3)CC2)n1,2,1.9,0.9,0.7,12,33
COC(=O)c1sc(NC(=O)C2CCCO2)c(C(=O)OC)c1C (configuration not stated),7,-0.11,0.5,0.6,51*,40
CSc1ncccc1C(=O)OCC(=O)Nc1cc(C(F)(F)F)ccc1N1CCOCC1,14,-3.5,0.6,0.5,38,51*
COc1ccc(CNC(=O)C(C)N=C2NS(=O)(=O)c3ccccc32)cc1OC (configuration not stated),8,-0.22,0.9,0.8,8,15
Cn1c(SCC(=O)N2CCCc3ccccc32)nc2cccnc21,3,1.1,/,/,/,/
COc1ccc(N=Cc2sc3ccccc3c2Cl)cc1,16,-1.5,1,1.1,0,-5
c1ccc(-c2cnc(-c3ccccc3)nc2)cc1,10,-0.17,0.8,0.6,25,40

# Assay outcomes: PubChem BioAssay, several laboratories
